mIAP inh: inhibitors of mouse IAP, primary screen, biochemical, luminescence, uHTS. 330,000 tested, 0.2% active. AID 2806, 2010. inhibition, % at 10 µM. purified mouse IAP, CDP-Star luminescence, 30 min;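 active = inhibition of at least 40% at 10 µM in the primary screen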;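 note: plate controls were DMSO with enzyme for no effect and no enzyme wells for full effect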
hIAP activ: human IAP activators, primary screen, biochemical, luminescence, uHTS; activation factor at 10 µM; 330,000 tested, 0.16% active; purified human IAP, CDP-Star luminescence, 30 min; stronger effect = higher value; 1 = vehicle-only enzyme, 0 = enzyme-free background; AID 2524, 2010;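 active = activation factor of the enzyme at least 2-fold when tested at 20 µM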
bIAP inh: bovine intestinal alkaline phosphatase inhibitors, primary screen, selectivity assay for TNAP inhibitor project, biochemical, bovine IAP, CDP-star luminescence; 190,000 tested, under 10 active; inhibition, % at 20 µM; alkaline phosphatase, intestinal [Bos taurus]; purified bovine IAP, 30 min;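 active = over 50% inhibition of intestinal alkaline phosphatase at 20 µM in the single-dose screen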
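test system = bovine IAP enzyme | medium = DEA buffer 100 mM, pH 9.8, with MgCl2 1.0 mM, ZnCl2 0.02 mM | detection = luminescence | dosing = single compound dose of 20 µM, 2% DMSO final | incubation = 30 min reaction at room temperature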
bIAP act: bovine intestinal alkaline phosphatase activators, primary screen, biochemical, bovine IAP, CDP-star luminescence; activation factor at 20 µM; 200,000 tested, 0.17% active; purified bovine IAP, 30 min; stronger effect = higher value; fold of DMSO-control signal, blank-subtracted;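 active = activation factor of 2 or more at 20 µM, a signal rise over negative controls twice the positive control's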
mIAP act: activators of mouse IAP, primary screen, biochemical, luminescence, uHTS; activation factor at 10 µM; intestinal alkaline phosphatase [Mus musculus]; muIAP, CDP-Star luminescence, 30 min; stronger effect = higher value; 1 = vehicle-only enzyme signal, 0 = enzyme-free wells; AID 2805, 2010; 330,000 tested, 0.24% active;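 active = activation factor of at least 2 at 20 µM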
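Assay system: mouse IAP enzyme / Compound: DMSO-dissolved test compounds / Timing: 30 min, room temperature / Measured by: luminescence from enzymatic CDP-Star hydrolysis / Control set: DMSO-only wells, enzyme-free buffer wells as negative control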
hIAP inh: human IAP inhibitors, primary screen, biochemical, luminescence, uHTS; Intestinal-type alkaline phosphatase (Homo sapiens), P09923; purified IAP, CDP-Star luminescence, 30 min; inhibition, % at 10 µM; 330,000 tested, 0.12% active;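 active = inhibition reaching a set limit with compound at 10 µM in the primary screen, cut at about 35% in these data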;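 note: plate controls were DMSO wells with enzyme for no effect and no-enzyme buffer wells for full effect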
hIAP act confirm: human IAP activators, confirmation, biochemical, luminescence, single concentration, uHTS hits | shares compounds with hIAP activ | purified IAP, CDP-Star luminescence, 30 min; stronger effect = lower value | activation (%Activity, negative = activation), % at 8.3 µM | 880 tested, 10% active;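 active = at least twofold enzyme activation in any of six single-dose repeats, which the averaged readout prints as negative percent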
Active calls of the source: *; . = no result given. This is a sample that favours compounds with a hit; in the whole collection about 0.72% have one here.

SMILES	mIAP inh	hIAP activ	bIAP inh	bIAP act	mIAP act	hIAP inh	hIAP act confirm
O=C1C2C3C=CC(C3)C2C(=O)N1c1n[nH]c(-c2cccnc2)n1 (stereo unspecified)	-2	0.34	17	0.8	1	66*	-82*
CS(=O)c1ccccc1COC(=O)Nc1cccc(Cl)c1 (stereo unspecified)	-16	0.81	-3	1	1.2	20	.
COc1cccc(/C=N/NC(=O)c2cc(-c3ccccn3)nc3ccccc23)c1O	0	2.1*	.	.	1	-113	-1
O=C(Nc1ncccn1)C1CCCCC1	-18	1.1	4	1	1.2	-13	.
O=C(Nc1cccc(Cl)c1)NC1CCCCC1	-93	1.1	6	0.9	1.9	-9	.
O=C(CC(=O)c1ccccc1)Nc1ccccn1	-1	0.58	.	.	1	42*	-16
Cc1ccc(NC(=O)c2ccncc2)cc1[N+](=O)[O-]	-7	2.1*	-12	1.1	1.1	-105	54
CCCCCC(=O)Cc1cc(O)cc2c1C(=O)Oc1cc(O)c(C(=O)O)c(CCCCC)c1O2	21	0.6	.	.	0.79	40*	-40
COc1ccc(NC2CCCN(C(=O)c3ccc4[nH]c(C)c(C)c4c3)C2)cc1OC (stereo unspecified)	-1	0.95	.	.	1	5	.
NC1=NCC(O)=C1c1nc2ccccc2[nH]1	6	2*	-66	1.7	0.94	-101	-55
COC(=O)c1cn(C(=O)c2ccc(OC)cc2)c2ccccc12	2	0.93	.	.	0.98	7	.
O=C1NCC(COc2ccc(Cl)cc2)O1 (stereo unspecified)	7	0.94	-2	1	0.93	6	.
COc1ccc(-c2nnc(SCC(=O)N3CCOCC3)n2C)cc1OC	0	2.3*	10	0.9	1	-127	5
Cc1ccccc1-c1nnc(SCC(=O)Nc2cccnc2Cl)o1	22	1.2	.	.	0.78	-20	.
CCn1c(C)nc2cc(C(=O)N/N=C/c3cccc(O)c3O)ccc21	9	2.6*	-74	1.7	0.91	-160	-43*
O=C(Oc1ccc([N+](=O)[O-])cc1)C1CC(=O)N(c2ccc3c(c2)OCCO3)C1 (stereo unspecified)	-4	1.1	.	.	1	-12	.
NC(=O)c1nc(-c2cccs2)nc2c1[nH]c(=O)n2-c1ccc(F)cc1	-24	2.3*	-24	1.2	1.2	-133	-23
Nc1c(C(=O)NCC2CCCO2)sc2nc3c(c(-c4ccco4)c12)CC/C3=C\c1ccco1 (stereo unspecified)	.	.	0	1	.	.	.
CCCCn1c(=O)[nH]c(=O)c2c1nc(Cn1ncc(Cl)c(Cl)c1=O)n2CCC	9	0.84	.	.	0.91	16	.
COc1ccc(C)cc1NC(=S)NNC(=O)c1ccccc1Cl	14	2.1*	-32	1.3	0.86	-110	2
COc1cc2c(cc1OC)[C@H](C)N(C(=S)Nc1ccc(F)cc1)CC2	0	2.3*	.	.	1	-127	3
Cn1cccc1-c1cc(C(=O)N/N=C/c2cc(Br)ccc2O)[nH]n1	29	2.5*	.	.	0.71	-154	-2
Cc1ccc2oc(C(=O)Nc3nnc(C)s3)c(C)c2c1	-4	0.95	5	1	1	5	.
C=CCOC1=CS(=O)(=O)N(Cc2ccc(Br)cc2)c2ccc(Br)cc21	8	.	.	.	0.92	.	.
COc1cc(/C=C2/CC/C(=C/c3ccc(O)c(OC)c3)C2=O)ccc1O	36	0.9	.	.	0.64	10	.
O=C(NCc1ccc(F)cc1)c1ccncc1	6	0.85	.	.	0.94	15	.
N#Cc1cc(Oc2ccccc2)c(-n2nnc3ccccc32)cc1C#N	8	0.65	13	0.9	0.92	35*	41
